We go through 18 molecules from ChEMBL document CHEMBL1135595, “Design, synthesis and biological evaluation of novel N-alkyl- and N-acyl-(7-substituted-2-phenylimidazo[1,2-a][1,3,5]triazin-4-yl)amines (ITAs) as novel A(1) adenosine receptor antagonists” (J Med Chem, 2002).

One assay deals with T1, Adenosine receptor A1 (Bos taurus, UniProt P28190).
T1 sequence (P28190 whole entry): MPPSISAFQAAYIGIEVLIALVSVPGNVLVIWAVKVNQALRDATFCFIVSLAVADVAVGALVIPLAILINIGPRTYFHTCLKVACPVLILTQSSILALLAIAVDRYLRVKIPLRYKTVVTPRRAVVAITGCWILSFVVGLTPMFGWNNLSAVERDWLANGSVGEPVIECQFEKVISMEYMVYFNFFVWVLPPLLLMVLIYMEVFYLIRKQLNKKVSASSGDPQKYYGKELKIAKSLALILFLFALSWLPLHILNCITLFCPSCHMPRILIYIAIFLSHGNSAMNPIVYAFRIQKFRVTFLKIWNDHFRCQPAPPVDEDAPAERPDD
Description: Displacement of [3H]CHA from Adenosine A1 receptor in bovine cortical membranes. Type of assay: cell membranes. A digest of the protocol: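 Compounds were dissolved in DMSO (≤2% in assay) and tested at six or more concentrations. n = 4 independent experiments in triplicate. Ki and IC50 ± SEM came from iterative curve fitting. Protein was measured with BSA as standard after NaOH (0.75 N) solubilization.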
For orientation: Loss of bound radioactivity is the signal in a displacement assay; it reports binding, not function.

For assay [1], the target named is Adenosine receptor A2a (Bos taurus). Description: Displacement of [3H]- CGS-21680 from Adenosine A2a receptor in bovine striatal membranes.

By Ki is commonly meant the dissociation constant of the complex between target and ligand, obtained from inhibition or displacement. A lower Ki goes with a stronger hold on the target. Regarding `O=C(Nc1nc(-c2ccccc2)nc2nc(-c3ccccc3)cn12)C1CCCC1`, the Ki on Adenosine receptor A1 was determined as 0.017 µM; in assay [1] it was 2.5 µM.

For `CC(C)c1cn2c(NC(=O)C3CCCC3)nc(-c3ccccc3)nc2n1`, the Ki on Adenosine receptor A1 is 0.0058 µM; in assay [1] it was > 10 µM.

For `CC(=O)CNc1nc(-c2ccccc2)nc2nc(-c3ccccc3)cn12`, the Ki on Adenosine receptor A1 was > 10 µM.

For `CC(=O)Nc1nc(-c2ccccc2)nc2nc(-c3ccccc3)cn12`, the values for the Ki (on Adenosine receptor A1; in assay [1]) were 0.023 µM and 3.2 µM, respectively.

On Adenosine receptor A1, `CCc1cn2c(NC(=O)C3CCCC3)nc(-c3ccccc3)nc2n1` had a Ki of 0.0033 µM.

Consider `Cc1cn2c(NC34C[C@H]5C[C@@H](C3)C[C@@H](C4)C5)nc(-c3ccccc3)nc2n1`, for which the Ki at Adenosine receptor A1 was 0.511 µM; in assay [1] it was > 10 µM.

For the molecule `CC(=O)CNc1nc(-c2ccccc2)nc2nc(C(C)C)cn12`, at Adenosine receptor A1, the affinity, expressed as Ki, was 2.36 µM.

On Adenosine receptor A1, `Cc1cn2c(NCc3ccccc3)nc(-c3ccccc3)nc2n1` displayed a Ki of 3.9 µM.

As to `CC(=O)CNc1nc(-c2ccccc2)nc2nc(C)cn12`, the Ki was 0.012 µM at Adenosine receptor A1 and > 10 µM in assay [1].

At Adenosine receptor A1, `Cc1cn2c(NCC3CCCCC3)nc(-c3ccccc3)nc2n1` came in with a Ki of 0.231 µM.

As to `CC(=O)Nc1nc(-c2ccccc2)nc2nc(C)cn12`, the figures for the Ki (at Adenosine receptor A1; in assay [1]) were 0.855 µM and > 10 µM, respectively.

As to `CCc1cn2c(NCC(C)=O)nc(-c3ccccc3)nc2n1`, on Adenosine receptor A1, the Ki was > 10 µM.

For `CCC(=O)CNc1nc(-c2ccccc2)nc2nc(C)cn12`, the Ki (on Adenosine receptor A1; in assay [1]) was > 10 µM each time.

Regarding `Cc1cn2c(NC(=O)c3ccccc3)nc(-c3ccccc3)nc2n1`, the Ki on Adenosine receptor A1 stood at 0.0272 µM.

In the case of `Cc1cn2c(NC3CCCC3)nc(-c3ccccc3)nc2n1`, the Ki worked out at 0.041 µM on Adenosine receptor A1 and 4.1 µM in assay [1].

As to `Cc1cn2c(NC(=O)C3CCCC3)nc(-c3ccccc3)nc2n1`, at Adenosine receptor A1, the Ki was found to be 0.0044 µM.

Molecule `Cc1cn2c(NC(=O)C3CCCCC3)nc(-c3ccccc3)nc2n1` showed a Ki at Adenosine receptor A1 of 0.116 µM.

At Adenosine receptor A1, `Cc1cn2c(N)nc(-c3ccccc3)nc2n1` showed a Ki of 0.332 µM.
